The results in this text go back to the EternaBench riboswitch data.

The subject of the data set is MS2 coat protein. In words: apparent Kd, MS2 coat protein; higher = weaker binding; RNA-MaP array; FMN 200 µM where present. The gist of the method:
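The titrant was SNAP-549-labelled MS2 coat protein, run from 0.7 or 1.5 nM in doubling steps to 3 µM. It was applied to designs transcribed by stalled E. coli RNA polymerase on Illumina sequencing-chip clusters, without ligand first and then with constant ligand, in 100 mM Tris-HCl pH 7.5, 80 mM KCl, 4 mM MgCl2, BSA, DTT, yeast tRNA and Tween-20. The apparent Kd is the median of filtered per-cluster binding-curve fits, with green signal normalised to red-channel RNA signal and control-cluster median Fmax.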

Setting [1] is: designed as: OFF switch for flavin mononucleotide, no ligand.
Setting [2] is: ligand present: flavin mononucleotide, designed as: OFF switch for flavin mononucleotide.
Setting [3] is: designed as: ON switch for flavin mononucleotide, no ligand.
The mark [4] stands for this setting: ligand present: flavin mononucleotide, designed as: ON switch for flavin mononucleotide.

In the case of “CCAGGCUGUGUGAGGAUAUGCUGGUCCUUGGAUCAGCAGAAGGCACAUGAGGAUCACCCAUGUGAGUAGCUUGG”, the “apparent Kd” value is 16.2 nM under setting [1] and 62.2 nM under setting [2].

For the sequence “GGAUAUAUGAAGGGCGAACGCGCACAUGAGGAUCACCCAUGUAGAAGGCGGUCCGCAACGCGGAUCGAGGAUAUAUAGUAUACG”, the “apparent Kd” value by setting is: under setting [1], 19.1 nM; under setting [2], 17.3 nM.

Take “CUCUUUGUUGAGGAUAUGCACCAGCUCACUGACGCAGAAGGCGACACAUGAGGAUCACCCAUGUCAGUUCGCGU”: the “apparent Kd” value reads like this: under setting [1], 17.4 nM; under setting [2], 21.5 nM.

Take “CUUUUGUGAGGAUAUCAGUAGUAGAACAAUAGUACUACUACUGAGAAGGCACAUGAGGAUCACCCAUGUUCCUU”: the “apparent Kd” value was 16 nM under setting [1] and 35.6 nM under setting [2].

For the sequence “AGAGUGACAGGAUAUUGGAUUCCUAACAUGAGGAUCACCCAUGUAGUACGGUACUACUGUCAAGAAGGGUCACUCU”, the “apparent Kd” value is 75.8 nM under setting [1] and 68.8 nM under setting [2].

With “UCAUUUACCACAGGAUAUAUUCAUAUACAGUUGUUUGGCUCUUACAUAUUAAUAGAAGGGUGCAACAUGAGGAUCACCCAUGUA”, the “apparent Kd” value runs as follows: under setting [3], 274 nM; under setting [4], 191 nM.

Consider “AGUGUCAUCGAGAAGGCCCUGACAUGAGGAUCACCCAUGUUGUUACAUGGGAGGAUAUCGAUGAUACAGCUACGUUUCGUAGCA”, for which the “apparent Kd” value under setting [3] came out at 12.8 nM and the “apparent Kd” value under setting [4] was determined as 5.05 nM.

Regarding “CAGGUGUUAGGAUAUCGGAGAUCGAGACCGACGGGAUGAGCCGAGAAGGAACAUGAGGAUCACCCAUGUAGGUG”, the “apparent Kd” value reads like this: under setting [1], 575 nM; under setting [2], 247 nM.

As for “AGCGCCAUCGUGAGAUGGCGUAUUACAUGAGGAUCACCCAUGUAGGAUAUCGAUUGCUUUGCAGUCGAGAAGGACAUGUUCUUG”, the “apparent Kd” value is, setting by setting: under setting [1], 51.5 nM; under setting [2], 91.7 nM.

Turning to “UCAAAGCUAGGAUAUACAUGAGGAUCACCCAUGUUAUCACCCAUCGGGUCUUGCUUUUGUAGAAGGAGCAAUAA”, the “apparent Kd” value runs as follows: under setting [1], 28.2 nM; under setting [2], 59.8 nM.

In the case of “GGUUGGCGAGGAUAUACAUGAGGAUCACCCAUGUGGUCCUGUGGCAAAAAAAACCUUUGUAGAAGGCGCGGGUC”, the “apparent Kd” value under setting [1] worked out at 354 nM and the “apparent Kd” value under setting [2] came to 285 nM.

As to “CCGAAACCUCAGAAGGACCACAUGAGGAUCACCCAUGUCAAGCAAAACGGUAGGAUAUGAGGGAAAAGUCAAUAUACCCGACAG”, the “apparent Kd” value under setting [3] turned out to be 11.3 nM and the “apparent Kd” value under setting [4] stood at 4.9 nM.

As to “CAAAGGUGAGGAUAUACAUAACUAUGACGAAAGUCAUAAACACAUGAGGAUCACCCAUGUAGAAGGCACCACAA”, the “apparent Kd” value under setting [1] worked out at 26.3 nM and the “apparent Kd” value under setting [2] turned out to be 37.9 nM.

Turning to “UGGUACAUGGGAGGAUAUGGGUUGAUAACAUGAGGAUCACCCAUGUUAAAUAUGCCGAGAGGCAACUAGAAGGCCCAUGUACCU”, the “apparent Kd” value runs as follows: under setting [3], 482 nM; under setting [4], 38.2 nM.

In the case of “GGGUACAUCGGAGGAUAUCAUGUAAAUACAUGAGGAUCACCCAUGUCGAUGGAGACAUCUGAGAUUGAGAAGGCCGAUGUACCG”, the “apparent Kd” value stood at 19.4 nM under setting [3] and 6.45 nM under setting [4].

Consider “CUUUUGUGAGGAUAUCAGUAGUAAAUAAAUUAAAUUACUACUGAGAAGGCACAUGAGGAUCACCCAUGUUCCUC”, for which the “apparent Kd” value is, setting by setting: under setting [1], 38.3 nM; under setting [2], 249 nM.

Consider “UAGCUCUCGGCAGGAUAUCCUGCAUAAUGUCGAGUCCGCGCCCGGACAUGAGGAUCACCCAUGUAGGAGAAGGGCCCACGGGCG”, for which the “apparent Kd” value reads like this: under setting [1], 28 nM; under setting [2], 32.3 nM.

Regarding “UAAACACCCUCAUGUGCCUGAGGACAUGAGGAUCACCCAUGUAAGGAUAUAGCCAUUAAAUCUAACUAGAAGGUAUAGGACAUC”, the “apparent Kd” value runs as follows: under setting [1], 925 nM; under setting [2], 540 nM.

Consider “CCUCCGUAUGAGGAUAUCGUCCAGGAAACUGGACGAGAAGGCAUGACAUGAGGAUCACCCAUGUUAACGUGAUG”, for which the “apparent Kd” value was 19.8 nM under setting [1] and 52.1 nM under setting [2].

As to “AAUGAAUUCGAGAAGGGAGAUGUGGCACUUGUUUCGAAGUUGUGAUCACUCAGGAUAUCGAAACAUGAGGAUCACCCAUGUAAA”, the “apparent Kd” value under setting [3] worked out at 273 nM and the “apparent Kd” value under setting [4] came out at 17.5 nM.

On to “UUACAGGUUUAAGGCGUUCCCAGACAUGAGGAUCACCCAUGUAGAAGGACCGUAAGAAAUUUUCGGUAGGAUAUACAUUAAGGG”, for which the “apparent Kd” value reads like this: under setting [1], 28.6 nM; under setting [2], 29.2 nM.

“CAGUCUACAGGAUAUACAUGAGGAUCACCCAUGUGUAUCAACCUUCUGUAAUCCUCAUGUAGAAGGGUAGACUG”: the “apparent Kd” value is, setting by setting: under setting [1], 16.3 nM; under setting [2], 13.7 nM.

On to “AAAAAACAUGAGGAUCACCCAUGUGAGGAUAUCCAAAAGUUAAAGAAAAAGACGAAAAGGAGAAGGCGCAAAAA”, for which the “apparent Kd” value is, setting by setting: under setting [1], 109 nM; under setting [2], 82 nM.

On to “AUUAUUAUAAAUUUGGCAAGAAUCAGAAGGCGUUACAUGAGGAUCACCCAUGUUUUGUAUAGUAACGAGGAUAUGAUAUGGAAA”, for which the “apparent Kd” value is 17 nM under setting [1] and 12.9 nM under setting [2].

Turning to “UAUUUACAUGAGGAUCACCCAUGUUAGGAUAUGUUUCUAUCGUCGAAAGAUGAUAUUUGCAGAAGGGACAUUAU”, the “apparent Kd” value runs as follows: under setting [1], 20.5 nM; under setting [2], 23.3 nM.

“GAGAAGUCAGGAUAUCCAUGGCGGCACUUGCGUGGUGGCGUGGAGAAGGGACAUGAGGAUCACCCAUGUAAAGG”: the “apparent Kd” value under setting [1] was 165 nM and the “apparent Kd” value under setting [2] is 157 nM.

For the sequence “ACAUGAGGAUCACCCAUGUUCACAUAGGAUAUUGAUUAUAUUGGUUUUAGAAUAGUAAUUAACCUCAAGAAGGAUGCCAGAUCU”, the “apparent Kd” value came to 13.7 nM under setting [3] and 10.1 nM under setting [4].

As for “AAUUUAAUACAUGAGGAUCACCCAUGUAAUACUUGUAAGAUCAAGGAUAUCAGCUCGAUUAGAGCUGAGAAGGUGAUCACAUGU”, the “apparent Kd” value stood at 73.1 nM under setting [3] and 204 nM under setting [4].

“AAAAAACAUGAGGAUCACCCAUGUGAGGAUAUAGGAAAAAAAAAAAAAAAAAAAAAAACUAGAAGGCACAAAAA”: the “apparent Kd” value by setting is: under setting [1], 55.4 nM; under setting [2], 74.6 nM.

Turning to “CCCGACUAGAAGUCGGUACGGAGGAGAAGGCGCCUCCUGGGUCCACAUGAGGAUCACCCAUGUGGCGAGGAUAUCCUCAGUUUU”, the “apparent Kd” value was found to be 14.2 nM under setting [1] and 74 nM under setting [2].

“CUUUUUUUUGUGAGGAUAUACUGUUAUUAAAGUUAGUAGAAGGUACAUGAGGAUCACCCAUGUUAAUUACUUUA”: the “apparent Kd” value by setting is: under setting [1], 14.2 nM; under setting [2], 13.8 nM.

For the sequence “UAUUUGUGAGGAUAUGAGUCGUAGAACAAUAGUACUACGUCUCAGAAGGUACAUGAGGAUCACCCAUGUUCCUC”, the “apparent Kd” value reads like this: under setting [1], 19 nM; under setting [2], 28 nM.

Regarding “GCACGAGACUAAGGAUAUGGUGUACCUACAUGUAACAUGAGGAUCACCCAUGUAGUAAGUAUGAUUCAGAAGGUAGAGACGUGC”, the “apparent Kd” value is, setting by setting: under setting [3], 47.3 nM; under setting [4], 18.6 nM.

Take “GGACGUCACAUCUACAUGAGGAUCACCCAUGUCUCUUGAGAUGAGGAUAUGUAUACGAAUCGUUUAUAGAAGGCAUGGACGUCC”: the “apparent Kd” value stood at 348 nM under setting [3] and 325 nM under setting [4].

In the case of “GAUUAACAUGAGGAUCACCCAUGUGAGGAUAUGGAAUGGCUCAUUUUUUGAUUCCCGUCUAGAAGGCACAUCUU”, the “apparent Kd” value is, setting by setting: under setting [1], 71.8 nM; under setting [2], 83.8 nM.

On to “GCAGGCUUCGAGAAGGACAUGAGGAUCACCCAUGUGCGUGUGAAGCAGCCGUGAGGCUGCAUCAUGUAGGAUAUCGGAGUCUGU”, for which the “apparent Kd” value is, setting by setting: under setting [1], 77.8 nM; under setting [2], 650 nM.

Regarding “UGGUACAUGGGAGGAUAUGGGUUGAUAACAUGAGGAUCACCCAUGUUAAAUGCCGAAAGGCAAAACUAGAAGGCCCAUGUACCU”, the “apparent Kd” value reads like this: under setting [3], 257 nM; under setting [4], 24.5 nM.
